ChEMBL document CHEMBL2034906, “Inhibition of tumor cells interacting with stromal cells by xanthones isolated from a Costa Rican Penicillium sp” (J Nat Prod, 2012)

Tests used:
L-363 [1] = assay: Cytotoxicity against human L363 cells after 48 hrs by luminometric analysis in presence of HS5 bone marrow stromal cells; type: functional, cell-based; settings: L-363, 48 h
How it was run: (§1)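 Tumor cells were co-cultured with HS-5 bone marrow stromal cells. For non-adherent tumors, stroma was seeded overnight, then tumor cells were overlaid and treated the next day. For adherent tumors, stroma and tumor cells were plated together overnight, then treated. Cells received increasing compound concentrations for 48 h. Luciferin was added for 30 min and bioluminescence read. Signal was normalized to the untreated control, in quadruplicate, and IC50 was calculated.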

[2] = Cytotoxicity against human OCI-My5 cells after 48 hrs by luminometric analysis in presence of HS5 bone marrow stromal cells; type: functional, cell-based; settings: OCI-My5, 48 h; how it was run: as §1
[3] = Cytotoxicity against human 8226/DOX40 cells after 48 hrs by luminometric analysis; type: functional, cell-based
How it was run: (§2)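 Tumor cells were cultured without HS-5 stromal cells and treated with increasing compound concentrations for 48 h. Luciferin substrate was added, cultures were incubated 30 min, and bioluminescence was read on a luminometer. Signal was normalized to the non-treated control, with each condition in quadruplicate, and IC50 was calculated.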

L-363 [4] = assay: Cytotoxicity against human L363 cells after 48 hrs by luminometric analysis; type: functional, cell-based; settings: L-363, 48 h; how it was run: as §2
HT [5] = assay: Cytotoxicity against human HT cells after 48 hrs by luminometric analysis; type: functional, cell-based; how it was run: as §2
[6] = Cytotoxicity against human OCILY17R cells after 48 hrs by luminometric analysis; type: functional, cell-based; how it was run: as §2
MDA-MB-231 [7] = assay: Cytotoxicity against human MDA-MB-231 cells after 48 hrs by luminometric analysis; type: functional, cell-based; settings: MDA-MB-231, 48 h; how it was run: as §2
[8] = Cytotoxicity against human KMS34 cells after 48 hrs by luminometric analysis; type: functional, cell-based; settings: KMS-34, 48 h; how it was run: as §2
HT [9] = assay: Cytotoxicity against human HT cells after 48 hrs by luminometric analysis in presence of HS5 bone marrow stromal cells; type: functional, cell-based; how it was run: as §1
[10] = Cytotoxicity against human MM1S cells after 48 hrs by luminometric analysis; type: functional, cell-based; settings: MM1.S; how it was run: as §2
[11] = Cytotoxicity against human KU-812F cells after 48 hrs by luminometric analysis; type: functional, cell-based; how it was run: as §2
PC-3 [12] = assay: Cytotoxicity against human PC3 cells after 48 hrs by luminometric analysis; type: functional, cell-based; settings: PC-3, 48 h; how it was run: as §2
[13] = Cytotoxicity against human KU-812F cells after 48 hrs by luminometric analysis in presence of HS5 bone marrow stromal cells; type: functional, cell-based; how it was run: as §1
RPMI-8226 [14] = assay: Cytotoxicity against human RPMI8226 cells after 48 hrs by luminometric analysis; type: functional, cell-based; settings: RPMI-8226, 48 h; how it was run: as §2
OPM-2 [15] = assay: Cytotoxicity against human OPM2 cells after 48 hrs by luminometric analysis; type: functional, cell-based; settings: OPM-2, 48 h; how it was run: as §2
NCI-H929 (Homo sapiens) [16] = assay: Cytotoxicity against human NCI-H929 cells after 48 hrs by luminometric analysis; settings: NCI-H929, 48 h
PC-3 [17] = assay: Cytotoxicity against human PC3 cells after 48 hrs by luminometric analysis in presence of HS5 bone marrow stromal cells; type: functional, cell-based; settings: PC-3, 48 h; how it was run: as §1
[18] = Cytotoxicity against human 8226/DOX40 cells after 48 hrs by luminometric analysis in presence of HS5 bone marrow stromal cells; type: functional, cell-based; how it was run: as §1
[19] = Cytotoxicity against human MM1S cells after 48 hrs by luminometric analysis in presence of HS5 bone marrow stromal cells; type: functional, cell-based; settings: MM1.S; how it was run: as §1
RPMI-8226 [20] = assay: Cytotoxicity against human RPMI8226 cells after 48 hrs by luminometric analysis in presence of HS5 bone marrow stromal cells; type: functional, cell-based; settings: RPMI-8226, 48 h; how it was run: as §1
MDA-MB-231 [21] = assay: Cytotoxicity against human MDA-MB-231 cells after 48 hrs by luminometric analysis in presence of HS5 bone marrow stromal cells; type: functional, cell-based; settings: MDA-MB-231, 48 h; how it was run: as §1
OPM-2 [22] = assay: Cytotoxicity against human OPM2 cells after 48 hrs by luminometric analysis in presence of HS5 bone marrow stromal cells; type: functional, cell-based; settings: OPM-2, 48 h; how it was run: as §1
[23] = Cytotoxicity against human Farage cells after 48 hrs by luminometric analysis in presence of HS5 bone marrow stromal cells; type: functional, cell-based; how it was run: as §1
[24] = Cytotoxicity against human OCILY17R cells after 48 hrs by luminometric analysis in presence of HS5 bone marrow stromal cells; type: functional, cell-based; how it was run: as §1
[25] = Cytotoxicity against human Farage cells after 48 hrs by luminometric analysis; type: functional, cell-based; how it was run: as §2
NCI-H929 (Homo sapiens) [26] = assay: Cytotoxicity against human NCI-H929 cells after 48 hrs by luminometric analysis in presence of HS5 bone marrow stromal cells; settings: NCI-H929, 48 h
[27] = Cytotoxicity against human OCI-My5 cells after 48 hrs by luminometric analysis; type: functional, cell-based; settings: OCI-My5, 48 h; how it was run: as §2
[28] = Cytotoxicity against human KMS34 cells after 48 hrs by luminometric analysis in presence of HS5 bone marrow stromal cells; type: functional, cell-based; settings: KMS-34, 48 h; how it was run: as §1
[29] = Cytotoxicity against human HOBIT cells after 48 hrs by luminometric analysis; type: cell-based
[30] = Cytotoxicity against human SVGp12 cells after 48 hrs by luminometric analysis; type: cell-based; settings: SVGp12, 48 h
[31] = Cytotoxicity against human THLE3 cells after 48 hrs by luminometric analysis; type: cell-based; settings: THLE3, 48 h
[32] = Cytotoxicity against human HS5 cells after 48 hrs by luminometric analysis; type: cell-based; settings: HS5, 48 h
RPMI-8226 [33] = assay: Ratio of IC50 for human RPMI8226 cells in absence of HS5 bone marrow stromal cells to IC50 for human RPMI8226 in presence of HS5 bone marrow stromal cells; type: functional

SMILES	IC50 [3]	IC50 (HT [5])	IC50 (MDA-MB-231 [7])	IC50 (HT [9])	IC50 [10]	IC50 [11]	IC50 (PC-3 [12])	IC50 [13]	IC50 (RPMI-8226 [14])	IC50 (OPM-2 [15])	IC50 (NCI-H929 (Homo sapiens) [16])	IC50 (PC-3 [17])	IC50 [18]	IC50 [19]	IC50 (RPMI-8226 [20])	IC50 (MDA-MB-231 [21])	IC50 (OPM-2 [22])	IC50 [23]	IC50 [25]	IC50 (NCI-H929 (Homo sapiens) [26])	other results
CC(=O)OC[C@]12Oc3c(-c4ccc5c(c4O)C(=O)C4=C(O)C[C@@H](C)[C@@H](OC(C)=O)[C@@]4(CO)O5)ccc(O)c3C(=O)C1=C(O)C[C@@H](C)[C@H]2OC(C)=O (relative stereo)	15 µM	10.8 µM	43.4 µM	9.9 µM	37.1 µM	14.6 µM	122 µM	24.2 µM	12.9 µM	12.7 µM	54.5 µM	66.3 µM	21.6 µM	47.1 µM	8.9 µM	34.2 µM	10.5 µM	10.5 µM	12.4 µM	35.2 µM	IC50 (L-363 [1]): 79.4 µM; IC50 [2]: 47.7 µM; IC50 (L-363 [4]): 66 µM; IC50 [6]: 31.1 µM; IC50 [8]: 22.6 µM; IC50 [24]: 47.4 µM; IC50 [27]: 18.8 µM; IC50 [28]: 55.6 µM
CC(=O)OC[C@]12Oc3cccc(O)c3C(=O)C1=C(O)C[C@@H](C)[C@H]2OC(C)=O (relative stereo)	11.6 µM	100 µM	164 µM	34.9 µM	168 µM	44.9 µM	1380 µM	95.9 µM	71.6 µM	42.8 µM	188 µM	216 µM	24.2 µM	186 µM	34 µM	118 µM	44.8 µM	38.7 µM	200 µM	94.8 µM	IC50 (L-363 [1]): 199 µM; IC50 [2]: 384 µM; IC50 (L-363 [4]): 464 µM; IC50 [6]: 1620 µM; IC50 [8]: 153 µM; IC50 [24]: 293 µM; IC50 [27]: 158 µM; IC50 [28]: 199 µM
CC(=O)O[C@@H]1[C@H](C)CC(O)=C2C(=O)c3c(ccc(-c4ccc5c(c4O)C(=O)C4=C(O)C[C@@H](C)[C@@H](OC(C)=O)[C@@]4(CO)O5)c3O)O[C@@]21CO [DICERANDROL A]	22.8 µM		43.3 µM		28.9 µM	24.6 µM	100 µM	46.6 µM			42.5 µM	71.7 µM	36.9 µM	33.3 µM		38.4 µM		14.8 µM	15.6 µM	22.9 µM	
CC(=O)OC[C@]12Oc3ccc(-c4ccc5c(c4O)C(=O)C4=C(O)C[C@@H](C)[C@@H](OC(C)=O)[C@@]4(CO)O5)c(O)c3C(=O)C1=C(O)C[C@@H](C)[C@H]2OC(C)=O [DICERANDROL B]	2.2 µM	1.2 µM	8.5 µM	1.3 µM	7.3 µM	2.7 µM	34 µM	3.6 µM	2.4 µM	1.9 µM	10.2 µM	14.1 µM	2.3 µM	8 µM	1.2 µM	5.5 µM	1.5 µM	1.3 µM	1.6 µM	3.4 µM	IC50 [29]: 9.2 µM; IC50 [2]: 5.7 µM; IC50 (L-363 [4]): 16.7 µM; IC50 [30]: 13.7 µM; IC50 [31]: 10 µM; IC50 [6]: 4.6 µM; IC50 [8]: 5.5 µM; IC50 [24]: 5.2 µM; IC50 [27]: 2.8 µM; IC50 [28]: 9.3 µM; IC50 [32]: 13 µM; Ratio IC50 (RPMI-8226 [33]): 2
CC(=O)OC[C@]12Oc3ccc(-c4ccc5c(c4O)C(=O)C4=C(O)C[C@@H](C)[C@@H](OC(C)=O)[C@@]4(COC(C)=O)O5)c(O)c3C(=O)C1=C(O)C[C@@H](C)[C@H]2OC(C)=O [DICERANDROL C]	10 µM	2.1 µM	18.1 µM	4 µM	14.7 µM	7.1 µM	121 µM	14.3 µM	4.8 µM	4.8 µM	10.8 µM	45.2 µM	13.9 µM	20.8 µM	2.8 µM	13.3 µM	7.5 µM	3.3 µM	3.5 µM	5.4 µM	
